In PMC3070847 (Bioorganic & medicinal chemistry letters, 2011) one finds IC50 data, which are given here for eight molecules.

Each structure is given as a SMILES string. A value given as a limit tells only on which side of the number the result lay.

This assay addresses HIV-1 IN (Human immunodeficiency virus type 1 group M subtype B, UniProt P04585). Put plainly: Biochemical gel assay of HIV-1 IN. The conditions noted are these: IN IC50 3'-P, 3' processing function. The method in brief: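 Recombinant HIV-1 integrase was used as the enzyme in the biochemical evaluation.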
Usually IC50 stands for the point on the concentration scale where inhibition reaches its midpoint. A high value points to weaker potency in that assay. With `CCc1c(C(=O)c2ccccc2)n(COCc2ccccc2)c(=O)n(O)c1=O` [Compound 17], the IC50 was over 111 µM. As for `CCc1c(C(=O)c2ccccc2)n(COCc2ccc(F)cc2)c(=O)n(O)c1=O` [Compound 18], the figure is over 111 µM; as for `CCc1c(C(=O)c2cc(C)cc(C)c2)n(COCc2ccc(F)cc2)c(=O)n(O)c1=O` [Compound 19], over 111 µM. For `CCc1c(C(=O)c2cc(C)cc(C)c2)n(COCc2ccccc2)c(=O)n(O)c1=O` [Compound 20], the IC50 was over 111 µM. The same measure for `CCc1c(C(=O)c2ccccc2)n(COCCc2ccc(F)cc2)c(=O)n(O)c1=O` [Compound 21]: over 111 µM; for `CCc1c(C(=O)c2cc(C)cc(C)c2)n(COCCc2ccc(F)cc2)c(=O)n(O)c1=O` [Compound 22]: over 111 µM.

As to `CCOCn1c(C(=O)c2ccccc2)c(CC)c(=O)n(O)c1=O` [Compound 23], the IC50 was over 111 µM. The same measure for `CCOCn1c(C(=O)c2cc(C)cc(C)c2)c(CC)c(=O)n(O)c1=O` [Compound 24]: over 111 µM.
